Hits are enriched below; roughly 6.4% of the tested compounds scored in any of these assays.
Jurkat tox 60K: cytotoxic compounds reducing Jurkat cell viability; Jurkat E6.1 viability, ATP luminescence, 48 h; inhibition, % at 4 µM; 56,000 compounds, 1.2% hits;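 active means inhibition above the mean inhibition of all tested compounds plus 3 SD, cut at about 28% in these data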
Lung fibro prol: blocks proliferation of human lung fibroblasts; LL 47 human lung fibroblast viability, ATP luminescence; active compounds read low; viability, % at 10 µM; 85,000 compounds, 1.1% hits; AID 719;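 active means viability at or below 50% in the single dose screen; inactive means viability above 50%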;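 further: compound exposure lasted 72 h before the ATP readout; 100% = median luminescence of untreated cell-only wells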
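Material: human LL 47 lung fibroblast cells; quantity: 1,150 cells/well; medium: IMEM plus 15% FBS; doses: 0.1% DMSO in all compound wells; timing: overnight attachment after seeding, then 72 h compound exposure at 37 °C; detection: CellTiter-Glo luminescence; measure: % viability of median cell-only signal; controls: cell-only wells, no compound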
Ecoli tolC: E. coli tolC mutant growth inhibition; growth inhibition, % at 10 µM (by protocol); E. coli BW25113 tolC mutant growth, OD615; 65,000 compounds, 2.2% hits; AID 573;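 active means growth inhibition at or above a cutoff equal to the mean over every tested compound plus 3 SD, cut at about 60% in these data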;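 further: growth measured after 20 h incubation at 37 °C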
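Signal: optical density read at 615 nm; Assay system: E. coli ΔtolC::kan strain BW25113; Times: 20 h incubation with compound, 37 °C; Dosing: 10 µM final, single dose.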
E coli WT exp: growth inhibitors of E. coli BW25113 wild type; growth inhibition, % at 100 µM; OD600 absorbance; 98,000 compounds, 0.15% hits;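 active means growth inhibition above about 50% at one test dose, limit read from the data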;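 further: growth measured after 20 h incubation at 37 °C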
H69AR growth 86K: growth inhibitors of human H69AR lung tumor cells. H69AR lung tumor viability, ATP luminescence, 72 h; active compounds read low. viability, % at 10 µM. 85,000 compounds, 6% hits. AID 598;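 active means viability at or below 40%; inactive means viability above 40%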;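 further: multidrug resistant small cell line overexpressing MRP-1 efflux transporter; 100% = mean luminescence of untreated control wells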
HUVEC inhibit: inhibitors of human endothelial cell proliferation | HUVEC proliferation, CellTiter-Glo luminescence, 72 h; active compounds read low | viability, % at 10 µM (by protocol) | 86,000 compounds, 1.1% hits | AID 648;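 active means viability at or below 30%; inactive means viability above 30%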;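 further: 100% = median luminescence of DMSO-only cell control wells on each plate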
Starred values were filed as active, the others as inactive; / = no result shown.

SMILES	Jurkat tox 60K	Lung fibro prol	Ecoli tolC	E coli WT exp	H69AR growth 86K	HUVEC inhibit
CCCCc1ccc(C2C(C#N)=C(N)SC(N)=C2C#N)s1	-4	97	93*	15	91	78
O=C1CC(SC(=Nc2ccccc2)Nc2ccccc2)C(=O)N1c1cccc(Cl)c1 (configuration not stated)	/	/	/	-9	/	/
CC(NC(=O)Cc1cccs1)c1ccc2c(c1)OCO2 (configuration not stated)	12	102	0	9	95	121
CC(C(=O)Nc1ccccc1-c1ccccc1)N1CCCCC1 (configuration not stated)	/	96	/	5	2.6*	113
Cc1ccccc1OCC(=O)N(Cc1nc(-c2ccccc2)no1)C(C)C	-2	87	36	-11	94	99
Cc1ccccc1Cn1nc(C)c(NC(=O)c2noc3c2CCCC3)c1C	8	/	5	1	91	97
COC(=O)Cn1c2ccc(OC)cc2c2nc3ccccc3nc21	10	100	4	0	61	92
COc1cc(-c2nc3ccccn3c2NCC2CCCO2)ccc1O (configuration not stated)	2	89	-13	0	27*	88
CC(Oc1ccc(C(C)(C)C)cc1)c1ccnc2nc(/N=C/N(C)C)nn12 (configuration not stated)	/	/	/	-6	/	/
CCOC(=O)CSC1=C(C#N)C(c2ccc(C)o2)CC(=O)N1 (configuration not stated)	99*	49*	6	3	94	33
CCn1c(COc2ccc(Cl)cc2)nnc1SCc1nc2ccccc2[nH]1	/	91	/	2	4.4*	88
CC(=O)c1ccc(N2CCN(C(=O)c3cc4c(=O)n(C)c5ccccc5c4n3C)CC2)cc1	0	86	-7	/	86	85
CCSc1ccccc1C(=O)N1CCCC1	/	101	/	5	98	88
Cc1ccc(C(=O)Oc2cc(C)n(C)c(=O)c2)cc1	/	/	/	-7	/	/
CCNCCOC(c1ccccc1)c1ccccc1	/	97	/	/	89	90
CCOC(=O)c1cnc(SCc2nc(N)nc(Nc3ccc(F)cc3)n2)nc1N	4	91	13	-14	36*	99
C#CCSc1nnc(-c2ccc(OC)cc2)o1	/	64	/	6	19*	94
COc1ccc(Cn2c(C)nc3c(c2=O)c2nc4ccccc4nc2n3Cc2ccco2)cc1	-10	/	-10	/	/	/
Clc1ccc(OCc2nnc(-c3ccccc3Br)o2)cc1	-8	107	63*	3	106	115
O=C(CC1(O)C(=O)N(Cc2cccc3ccccc23)c2ccccc21)c1cccnc1 (configuration not stated)	/	53	/	4	20*	40
O=S(=O)(Nc1ccc2oc(-c3ccccc3)nc2c1)c1ccccc1	-5	97	100*	-4	99	102
CC(C)n1cc(/C=C2/NC(=O)N(c3cccc(Cl)c3)C2=O)c2ccccc21	/	80	/	/	18*	57
CCOC(=O)c1c(C)n(C)c2c(C)cc(O)c(OC(=O)CC)c12	-3	101	-12	-10	86	110
CC(C)n1cc(/C=C2\NC(=O)N(c3cccc(Cl)c3)C2=O)c2ccccc21	/	89	/	-10	15*	65
Cc1ccc(-c2nnn(CC(=O)N(CC(=O)NC3CCCC3)c3ccc(F)c(Cl)c3)n2)o1	/	83	/	/	7.8*	52
SMILES	Jurkat tox 60K	Lung fibro prol	Ecoli tolC	E coli WT exp	H69AR growth 86K	HUVEC inhibit
Cc1ccc(/C=C/c2ccc(=O)n(Cc3ccccc3Cl)n2)cc1	/	101	/	-5	106	106
CCOc1ccc(C2NC(=O)C(C#N)=C(S)N2c2ccc(C)cc2)cc1OC (configuration not stated)	/	93	/	5	89	98
CC1(C)Cc2c(cnn2-c2ccccc2)-c2c1c1ccccc1n2CC(O)CCl (configuration not stated)	/	92	/	/	25*	60
Cc1cccc(OCC(=O)Nc2ccc3c(c2)OCO3)c1C	7	91	5	1	91	98
Cn1c(C(=O)NCc2ccccc2)cc2oc3ccccc3c21	/	77	/	-3	86	75
COc1ccc(OCCn2c(NC(=O)c3ccco3)nc3ccccc32)cc1	5	59	7	-8	39*	78
O=C(COc1ccccc1)NCCc1cn2ccsc2n1	-1	94	-2	2	99	103
Oc1ccccc1CNc1ccc(Br)cn1	/	6.4*	/	7	82	9.3*
Oc1cnc2ccccc2c1CN1CCOCC1	13	95	-13	6	91	80
O=C(Nc1ccn(-c2ccccc2)n1)c1ccc(S(=O)(=O)N2CCCCCC2)cc1	34*	105	31	-22	79	92
CCC(C(=O)NC1CCCC1)N(C(=O)Cn1nnc(-c2ccc(C)o2)n1)c1cnc2ccccc2c1 (configuration not stated)	-1	86	3	-4	5.0*	97
C/C(=N\NC(=O)C(NC(=O)c1ccccc1)C(C)C)c1ccccc1 (configuration not stated)	/	/	/	-4	/	/
Cc1sc2nc(CN(C(=O)NC3CCCCC3)C3CCCC3)[nH]c(=O)c2c1C	/	89	/	/	56	107
CCOc1cccc(C(=O)Nc2cccc(-c3nnc(-c4ccc(C)cc4)o3)c2)c1	-5	37*	-7	5	/	17*
Cc1ccc(-n2nc(C)c3c(C)c(CCC(=O)NCc4ccco4)c(C)nc32)cc1	-4	100	10	-6	42	87
CCCOc1ccc(-c2nnc(-c3ccco3)o2)cc1	2	103	15	1	90	113
N#CCCN(C(=O)CSc1nc(-c2ccccc2)cn1N)c1ccc(F)cc1	/	96	/	-3	94	96
Cc1cccc(N2CCN(C(=O)Cn3nc(Cc4ccncc4)c4ccccc4c3=O)CC2)c1C	4	100	7	/	77	92
C(=C\c1ccccc1)/CN1CCN(c2ncnc3c2oc2ccccc23)CC1	/	97	100*	-6	92	82
O=C(Nc1ccc(-c2nc3ccccc3o2)cc1)c1ccc(N2C(=O)C3C4C=CC(C4)C3C2=O)cc1 (configuration not stated)	/	74	/	-11	15*	32
COc1ccc(OC)c(C2Nc3nc4ccccc4n3C(C)=C2C(=O)Nc2ccc(C)cc2C)c1 (configuration not stated)	/	75	/	-16	91	94
O=C(CC1N=C2c3ccccc3N=C(SCc3ccc(F)cc3)N2C1=O)NCc1ccco1 (configuration not stated)	10	93	17	0	38*	64
CCOc1ccc(N2CC(C(=O)Nc3cccc(C)c3C)CC2=O)cc1 (configuration not stated)	-3	/	-7	-11	/	/
c1cnc(N2CCN(c3ncnc4c3oc3ccccc34)CC2)nc1	1	99	1	/	82	76
Cc1cc(C(=O)Nc2sc3c(c2C#N)CCC(C)C3)no1 (configuration not stated)	12	/	21	0	52	58

Screens (PubChem)
